ABCB6 inh MLPCN: blocks the human ABCB6 transporter; fluorescence ratio to DMSO, % at 10 µM; K562-ABCB6 porphyrin accumulation, flow cytometry, 1 h; stronger effect = lower value; Q9NP58; 0.19% of 360,000 active;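 active means fluorescence ratio to DMSO below 75%, the collection mean minus 3 SD; inconclusive means too few cells collected in the well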;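 further: signal is porphyrin accumulated inside mitochondria; 100% equals median channel fluorescence of DMSO control wells; lower ratio means ABCB6 inhibition with less porphyrin fluorescence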
Myeloid diff 2: myeloid differentiation induction | 1% of 360,000 active | ER-HoxA9 myeloid progenitors, lysozyme-GFP differentiation, flow cytometry | calls only at 10 µM;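 active means normalized GFP-positive differentiation at or above the plate's own cutoff, the solvent-only control mean plus 3 SD; inconclusive means no clear call, values can overlap the other calls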;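 further: cells exposed to compound for four days before flow analysis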
ATG4B inhibitor: inhibitors of human ATG4B cysteine protease; inhibition, % at 8.33 µM; AID 504462; 0.51% of 340,000 active; Q9Y4P1; ATG4B cleavage of LC3-PLA2, NBD-HPC fluorescence, 1 h; in the data active means inhibition above about 40%
Arr AP2 block: blocks beta-arrestin peptide binding to AP2 adaptin. FITC-arrestin peptide / GST-AP2 beads, flow cytometry; AP2 beta2 appendage carries R879A mutation. inhibition, % at 10 µM. 0.31% of 340,000 active;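 active means inhibition above a set limit, near 3 SD of compounds lacking own fluorescence, cut at about 54% in these data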;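 further: plate controls were DMSO wells for no effect and 5 µM unlabelled arrestin peptide for full effect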
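Test system: GST-tagged AP2 beta2-adaptin appendage (R879A) on 4 µm glutathione beads; also added: fluorescein-tagged arrestin peptide at 50 nM final; timing: 12 min plus 1 h, RT; signal: flow cytometry, FL1 (488/535 nm); read-out: percent drop in bead-associated FITC signal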
CendR NRP1 mod: NRP-1/CendR interaction modulation. O14786. FAM-RPARPAR peptide binding to NRP-1, fluorescence polarization. inhibition, % at 25 µM. 0.85% of 360,000 active. AID 602438;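 active means inhibition or corrected inhibition above about 18%, plus a signal ratio from 0.5 to 1.5, limit read from the data, passing the limit was not always enough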
Granule exo inh: lytic granule exocytosis inhibition | AID 651702 | TALL-104 LAMP-1 surface exposure, flow cytometry; cells stimulated with thapsigargin and PMA | 0.66% of 360,000 active | inhibition, % at 10 µM;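 active means inhibition above about 55%, limit read from the data; inconclusive means no clear call, values can overlap the other calls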
Active calls of the source: *; i = inactive; ? = inconclusive; . = no result shown; + = active, no number; ! = repeats disagree. Rows were chosen to be rich in hits. Some 3.3% of all compounds tested hit in one or more screens of this group.

SMILES	ABCB6 inh MLPCN	Myeloid diff 2	ATG4B inhibitor	Arr AP2 block	CendR NRP1 mod	Granule exo inh
CC1(C)N(O)C2CCCCC2N1O (stereo not drawn)	92	i	2	-4	-11	0
COc1ccc(/C=N\N=C(N)N)cc1	97	i	-10	7	0	-7
CC(Cc1ccccc1)NCc1ccccc1O (stereo not drawn)	99	i	-7	-14	-6	-1
O=C1NC(=O)C(=Cc2ccc(Sc3ccccc3)o2)C(=O)N1	87	i	5	-11	-69	98*
O=C1C2CCN(CC2)C1Cc1ccc(OCCOc2ccccc2)cc1 (stereo not drawn)	95	i	3	1	28*	-1
c1ccc(Nc2ccc(Nc3ccccc3)cc2)cc1	105	?	3	29	29*	1
CN1C(=O)/C(=C/c2ccc(Cl)s2)C(=O)NC1=S	117	+	4	5	-55	13
C[C@]12CCC3C(CC[C@H]4C[C@@H](O)CC[C@]34C)C1CC[C@@H]2OC(=O)[C@H](N)CCCCN (stereo partly drawn)	97	i	3	9	12	3
CC12CCCCC1N(O)CN2O (stereo not drawn)	99	i	2	-4	23*	-4
NC(Cc1ccc(Cl)cc1)c1csc(Nc2ncccn2)n1 (stereo not drawn)	96	+	.	.	0	0
CC12CN3CC(C)(CN(C1)C3c1cccs1)C2=O (stereo not drawn)	101	i	1	8	2	-3
CCC1CN1P(=S)(N1CC1CC)N1CC1CC (stereo not drawn)	98	i	5	4	2	5
CC(=O)C1(c2ccccc2)CCN(C(=O)C2CCC(=O)N(CCc3cccc(F)c3)C2)CC1 (stereo not drawn)	95	i	-4	-10	12	-1
CCn1cc(C(=O)N2CCC3(CC2)OCCO3)c(=O)c2cc(S(=O)(=O)N3CCCC3)ccc21	94	i	-5	10	3	3
Cc1c(P(=S)(c2ccccc2)c2ccccc2)[n+]2ccccc2n1C	99	i	-2	-3	34*!	-10
COc1ccc(-n2c(Cc3cccc([N+](=O)[O-])c3)nc3ccccc3c2=O)cc1	101	i	30	5	8	-3
CN1C(=O)C(=Cc2ccc(Sc3ccccc3)o2)C(=O)N(C)C1=S	11*	i	15	-5	-83	12
COc1ccc(/C=C2\C(=O)NC(=S)N(C)C2=O)cc1C	102	i	56*	-21	-203	-1
CN1C(=O)NC(=O)/C(=C\C=C\c2ccccc2[N+](=O)[O-])C1=O	.	.	1	.	.	.
CCOC(=O)C1(CCOc2ccccc2)CCN(Cc2cccc(O)c2)CC1	100	i	-2	10	-9	90*
C[C@@]12CC[C@@H](c3cc4c(cc3C1)OCO4)N2c1ccccc1	.	i	.	.	14	4
COC(=O)C1=C(c2cccc(C#N)c2)C[C@@H]2CC[C@H]1N2C(=O)NC(C)C	85	i	-4	4	22*	13
CC[N+]12CCC(CC1)C(=C(c1ccccc1)c1ccccc1)C2	96	i	-2	12	-7	4
CC12CC3CC(C)(C1)CC(N)(C3)C2	97	i	5	-2	-2	11
C[C@]12CC[C@H](O)C[C@H]1CC[C@@H]1[C@@H]2C[C@@H](O)[C@]2(C)[C@@H](C3=CC(=O)OC3)CC[C@]12O	97	i	1	25	3	-1
SMILES	ABCB6 inh MLPCN	Myeloid diff 2	ATG4B inhibitor	Arr AP2 block	CendR NRP1 mod	Granule exo inh
CC1CCC(C(C)C)C(OC(=O)Cn2c(COc3ccccc3)[n+](C)c3ccccc32)C1 (stereo not drawn)	97	i	17	38	-2	84*
O=C(/C=C/c1c[nH]c2ccccc12)c1c(O)n(CCc2ccccc2)c(=O)[nH]c1=O	377	+	7	-4	133	13
COc1cc2c(cc1OC)-c1c(OC)c(OC)cc3c1[C@H](C2)N(C)CC3	100	i	-12	26	29*	0
O=c1ccc2cc(OC3O[C@H](CO)[C@@H](O)[C@H](O)[C@H]3O)c(O)cc2o1 (stereo partly drawn)	100	i	8	-6	-9	-4
CC1CCC2C(C)C(=O)OC3OC4(C)CCC1C32OO4 (stereo not drawn)	102	+	17	7	0	-6
COC(=O)C1=C(c2cc3ccccc3s2)C[C@@H]2CC[C@H]1N2C(=O)N1CCCCC1	100	i	0	17	8	-3
O=C1/C(=C\c2ccc(Cl)c(Cl)c2)N2CCC1CC2	98	i	-5	30	-3	94*
CCN1/C(=C/C=C/C2=[N+](CC)c3ccccc3C2(C)C)C(C)(C)c2ccccc21	.	?	.	.	126	69*
COC1C(O)C(C)OC(OC2C(Oc3cccc4c(O)c5c(=O)oc6ccc(C)c7c(=O)oc(c34)c5c67)OC(C)C(O)C2O)C1O (stereo not drawn)	164	+	0	-23	-36	-4
C=C[C@@]12CN(C)[C@H]3[C@H]1[C@@]1(C(=O)Nc4ccccc41)C1CC2[C@@H]3CO1	106	i	8	2	-3	1
CCCNC(=O)c1c(N)n(Cc2ccc3c(c2)OCO3)c2nc3ccccc3nc12	102	i	8	7	-48	19
CC1CCC2[C@@H](C)C(=O)OC3O[C@]4(C)CCC1C32OO4 (stereo partly drawn)	100	+	7	-3	-5	-6
NC(N)=N/N=C/c1ccc(N2CCOCC2)cc1	97	+	-2	-11	-2	-1
CN(C)C(=O)Oc1noc2cc(Cl)ccc12	99	i	2	26	4	-5
O=C(NCCCN1CC1)Nc1cccc2ccccc12	92	i	0	5	-10	-1
Cc1ccc2c(c1)N(CCC(=O)N1CCC3(CC1)OCCO3)C(=O)CO2	103	+	-6	-5	-1	2
CC1([N+](=O)[O-])COP(=O)(Nc2ccc(Cl)cc2)OC1 (stereo not drawn)	94	i	2	-3	-1	-2
O=C(c1c[nH]c2ccc(S(=O)(=O)N3CCOCC3)cc2c1=O)N1CCC2(CC1)OCCO2	95	i	1	-9	28*	-7
COc1ccc(OC)c(N2C(=O)/C(=C/c3ccco3)C(=O)NC2=S)c1	.	.	87*	.	.	.
O=C(Nc1ccc(Cl)cc1C(=O)c1ccccc1)c1ccccc1	92	i	8	4	25*	0

Screening results as filed in PubChem.
